Measured values of several laboratories.
Protocols differ between the studies behind these lines.
LDHA: L-lactate dehydrogenase A chain (LDHA, Homo sapiens, UniProt P00338)
MAOA: Amine oxidase [flavin-containing] A (MAOA, Homo sapiens, UniProt P21397)
Acetylcholinesterase: Acetylcholinesterase (Bos taurus, UniProt P23795)
PTPN1: Tyrosine-protein phosphatase non-receptor type 1 (PTPN1, Homo sapiens, UniProt P18031)
Integrin alpha-V/beta-3: Integrin alpha-V/beta-3 (Homo sapiens, UniProt P05106+P06756)

Compound | target | read-out | mode | method | pH | IC50 [µM]
COc1c(O[C@@H]2O[C@H](CO)[C@@H](O)[C@H](O)[C@H]2O)cc2oc(-c3ccc(O)cc3)cc(=O)c2c1O | LDHA | enzyme activity | inhibitor | – | pH 7.4 | 210
COc1ccc(/C=C/C(=O)N2CCN(Cc3ccccc3)CC2)cc1OC | MAOA | enzyme activity | inhibitor | fluorescence | – | 63.2
CC[n+]1c(-c2ccccc2)c2cc(N)ccc2c2ccc(N)cc21 | Acetylcholinesterase | enzyme activity | inhibitor | Ellman | – | 32.3
Cc1ccc2nc(N3C(=O)C(O)=C(C(=O)OC(C)(C)C)C3c3ccc(-c4ccc(Cl)cc4)o3)sc2c1 (centres unmarked) | UDP-N-acetylglucosamine 1-carboxyvinyltransferase (murA, Escherichia coli K-12, UniProt P0A749) | enzyme activity | inhibitor | – | – | 4.5
NC(Cc1ccc(C(F)(F)[P-](F)(F)(F)(F)F)cc1)C(=O)O (centres unmarked) | PTPN1 | enzyme activity | inhibitor | – | – | 122
CC[C@H](C)[C@@H]([C@@H](CC(=O)N1CCC[C@H]1[C@H](OC)[C@@H](C)C(=O)N[C@@H](Cc1ccccc1)C(=O)O)OC)N(C)C(=O)[C@@H](NC(=O)[C@H](C(C)C)N(C)C(=O)CCc1cn(CCOCCOCCOCCOCC(=O)NCc2ccc(CN3C(=O)[C@H]4CC(=O)N[C@H](C(=O)O)CC(=O)NCC(=O)N[C@@H](CCCNC(=N)N)C(=O)NC[C@H]3C(=O)N4)cc2)nn1)C(C)C | Integrin alpha-V/beta-3 | ligand displacement | – | – | – | 0.0107
CN(C)CCCN1c2ccccc2Sc2ccccc21 | Histamine H2 receptor (HRH2, Homo sapiens, UniProt P25021) | ligand displacement | – | radioligand | – | 0.11
O=C(Nc1ccc([N+](=O)[O-])cc1[N+](=O)[O-])c1ccc2c(c1)OCO2 | MAOA | enzyme activity | inhibitor | – | – | 0.289
CCCc1c(C2CCCCN2CCN2CCOCC2)[nH]c2cc(OC(F)(F)F)ccc12 (centres unmarked) | Plasma membrane ATPase 1 (PMA1, Saccharomyces cerevisiae, UniProt P05030) | ATPase activity | inhibitor | – | – | 26.9
CC[C@H](C)[C@@H]([C@@H](CC(=O)N1CCC[C@H]1[C@H](OC)[C@@H](C)C(=O)N[C@H](C)[C@@H](O)c1ccccc1)OC)N(C)C(=O)[C@@H](NC(=O)[C@H](C(C)C)N(C)C(=O)OCc1ccc(NC(=O)[C@H](C)NC(=O)[C@@H](NC(=O)CCc2cn(CCOCCOCCOCCOCC(=O)NCc3ccc(CN4C(=O)[C@H]5CC(=O)N[C@H](C(=O)O)CC(=O)NCC(=O)N[C@@H](CCCNC(=N)N)C(=O)NC[C@H]4C(=O)N5)cc3)nn2)C(C)C)cc1)C(C)C | Integrin alpha-V/beta-3 | ligand displacement | – | – | – | 0.0362
CNC(=O)Oc1cccc2c1OC(C)(C)C2 | Acetylcholinesterase | enzyme activity | inhibitor | Ellman | – | 0.073
O=c1cc(-c2ccc(O)c(O)c2)oc2cc(O[C@@H]3O[C@H](CO)[C@@H](O)[C@H](O)[C@H]3O[C@@H]3O[C@H](CO)[C@@H](O)[C@H](O)[C@H]3O)cc(O)c12 | LDHA | enzyme activity | inhibitor | – | pH 7.4 | 163
NC(Cc1ccc(C(=O)[P-](F)(F)(F)(F)F)cc1)C(=O)O (centres unmarked) | PTPN1 | enzyme activity | inhibitor | – | – | 104
O=C1C[C@H](c2ccc(O)cc2)Oc2cc(O)ccc21 | MAOA | enzyme activity | inhibitor | – | – | 9.97
COc1cc(Nc2ncc(F)c(Nc3ccc4c(n3)NC(=O)C(C)(C)O4)n2)cc(OC)c1OC | Cathepsin S (CTSS, Homo sapiens, UniProt P25774) | enzyme activity | inhibitor | – | – | 12.6
C#CCNc1nc(NCCCCC2CCN(Cc3ccccc3)CC2)c(C#N)cc1C#N | MAOA | enzyme activity | inhibitor | fluorescence | – | 53.3
CC(C)(C)OC(=O)N1CCN(C(=O)C(=O)CC(=O)c2cccc(OCc3ccccc3)c2)CC1 | PTPN1 | enzyme activity | inhibitor | absorbance | pH 7 | 39.5
CNC1CC(c2ccc(Cl)c(Cl)c2)c2ccccc21 (centres unmarked) | Glutathione reductase, mitochondrial (GSR, Homo sapiens, UniProt P00390) | enzyme activity | inhibitor | absorbance | – | > 100
CNC(=O)Oc1cccc2c1OC(C)(C)O2 | Acetylcholinesterase | enzyme activity | inhibitor | Ellman | – | 0.195
CCCCc1ccc(NS(=O)(=O)c2ccc3c4c(cccc24)C(=O)N3)cc1 | PTPN1 | enzyme activity | inhibitor | – | – | 59.4
